{"source": "paper PMC4073670", "about": "(Nature, 2011)", "key": {"tau K19 [1]": {"system": "tau K19", "assay": "Tau K19 inhibition assay", "assay_type": "biochemical, human", "settings": "equimolar ratio with K19; 50 μM K19, pH 7.4, 37°C, quiescent", "in_short": "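K19 was expressed in E. coli BL21(DE3) with 1 mM IPTG and purified by boiling and cation exchange. Reactions held 50 μM K19 in 250 mM sodium phosphate pH 7.4 with 1 mM DTT, 12.5 μM heparin (6000 MW) and 10 μM ThS. Peptide was added from a 0.5 mM stock. Plates were read every 15 min (ex 440/em 510) at 37°C, quiescent, with 2 s shaking before reads. At least 3 replicates; lag time is the mean threshold-crossing time ± SD.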"}, "VQIVYK": {"system": "VQIVYK", "assay": "VQIVYK inhibition assay", "assay_type": "biochemical", "settings": "25 mM MOPS pH 7.2, 100 μM ThS, room temperature; for VQIVYK fibrillation inhibition, equimolar peptide: equimolar ratio with VQIVYK"}, "[2]": {"system": "HIV-1 infection of TZM-bl cells", "assay": "Effect of WW61, GIHKQK and PYKLWN on HIV-1 infection", "assay_type": "cell-based", "settings": "150, 30, 6, 1.2 and 0 μg/ml during preincubation with virus"}, "[3]": {"system": "HIV-1 infection of TZM-bl cells", "assay": "Effect of WW61 on poly-lysine mediated enhancement of HIV-1 infection", "assay_type": "cell-based", "settings": "poly-lysine/WW61 100, 20, 4, 0.8, 0.16, 0.032, 0.064 and 0 μg/ml during preincubation with virus", "in_short": "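The HIV-1 CCR5-tropic molecular clone came from 293T transfection, with p24 by ELISA. Poly-lysine was mixed 1:1 with test compound. 5-fold dilutions (100, 20, 4, 0.8, 0.16, 0.032, […], 0 μg/ml) were preincubated with an equal volume of virus for 5 min at room temperature. Of each, 20 μl went onto 180 μl TZM-bl cells (LTR-lacZ). β-galactosidase in lysates was read 2 days later by luminescence (RLU/s).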"}, "tau K12": {"system": "tau K12", "assay": "Tau K12 inhibition assay, un-seeded", "assay_type": "biochemical, human", "settings": "50 μM K12, pH 7.4, 37°C"}, "tau K19 [4]": {"system": "tau K19", "assay": "Electron microscopy of K19 fibrillation", "assay_type": "biochemical, human", "settings": "incubation with peptide; negative stain, 1% uranyl acetate", "in_short": "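Recombinant K19 (E. coli BL21(DE3); boiled lysate, cation exchange) was incubated at 50 μM with peptide. Buffer was 250 mM sodium phosphate pH 7.4 with 1 mM DTT, 12.5 μM heparin and 10 μM ThS, held quiescent at 37°C. Samples were spotted on glow-discharged carbon/formvar copper grids for 3 min, rinsed with water, stained with 1% uranyl acetate for 90 s, and imaged by TEM.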"}, "amyloid beta(1-42)": {"system": "amyloid beta(1-42)", "assay": "Amyloid beta fibrillation assay", "assay_type": "biochemical", "settings": "11.5 μM Aβ1-42, 11.5 μM D-TLKIVW, 10 μM ThT, 100 mM Bicine pH 9.1, 37°C, 4 replicates", "in_short": "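Aβ1-42 was diluted to 0.2 mg/ml in 50 mM NH4OH and 0.2 μm filtered. Final mix: 11.5 μM Aβ1-42, 10 μM ThT, 23 mM NH4OH, 100 mM Bicine pH 9.1, with or without 11.5 μM test D-peptide. Four replicates were run at 37°C with continuous 960 rpm shaking (1 mm diameter), reading ThT every minute at Ex 444/Em 482.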"}, "VQIVYK fibers": {"molecular_target": "VQIVYK fibers", "assay": "1H NMR binding to VQIVYK fibers"}, "soluble VQIVYK": {"system": "soluble VQIVYK", "assay": "1H NMR binding to soluble VQIVYK", "settings": "even at 70-fold molar excess of soluble VQIVYK, pH 5.0, 283 K"}, "tau fiber elongation": {"molecular_target": "tau fiber elongation (Homo sapiens, UniProt P10636)", "sequence (P10636 186-283 isoform P10636-2 limits assumed)": "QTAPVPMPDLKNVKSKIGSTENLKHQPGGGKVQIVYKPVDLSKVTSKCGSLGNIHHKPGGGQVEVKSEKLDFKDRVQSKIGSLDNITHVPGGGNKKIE", "assay": "Tau fibrillation kinetic analysis", "assay_type": "biochemical", "settings": "increasing concentrations of inhibitor peptide", "in_short": "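Nucleation (k1) and propagation (k2) rates were fitted from the ThS fibrillation traces of the tau construct assays. The fit used the Finke-Watzky 2-step form, with plateau values fixed first and the remaining parameters fitted by non-linear least-squares regression.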"}, "[5]": {"system": "tau segment VQIVYK, and the K12 and K19 tau constructs", "assay": "Fibrillation of tau segment VQIVYK and tau constructs K12 and K19", "assay_type": "biochemical, human", "in_short": "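Un-seeded ThS fibrillation with peptides at specified molar ratios. For K12/K19: 50 μM protein, 250 mM phosphate pH 7.4, 1 mM DTT, 12.5 μM heparin, 10 μM ThS, 37°C; K12 shaken at 900 rpm, K19 quiescent; read every 15 min (ex 440/em 510). For VQIVYK: 25 mM MOPS pH 7.2 with PTFE beads, room temperature, read every 2 min. At least 3 replicates; lag time is the mean time to cross a threshold.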"}, "K19 fibers": {"system": "K19 fibers", "assay": "Nanogold binding to K19 fibers, electron microscopy blind counting", "parameters": "species or system human", "settings": "z-test versus unconjugated nanogold", "in_short": "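Cys-Gly3-extended test D-peptide or scrambled control (60 nmol) was conjugated to 6 nmol monomaleimido nanogold (1 h, room temperature) and freed of peptide by 10 kDa cut-off. K19 fibers (100 μM K19, 25 μM heparin, overnight at 37°C, pH 7.4) were sonicated and washed. 10 nM conjugate or control was incubated 1 h with 1.67 μM fibers (by monomer) in 25 mM MOPS pH 7.2, then gold-enhanced for EM. Fiber-bound particles were counted blind as end or side.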"}, "ends of K19 fibers": {"system": "ends of K19 fibers", "assay": "Nanogold localization to fiber ends, electron microscopy blind counting", "assay_type": "binding, human", "settings": "for nanogold at fiber ends, significance vs nanogold alone: z-test versus unconjugated nanogold", "in_short": "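Cys-GGG-extended D-peptides were coupled to monomaleimido nanogold for 1 h at room temperature, and unbound peptide was removed by 10-kDa filtration. Conjugate (10 nM) was incubated 1 h with sonicated, heparin-free K19 fibers (1.67 μM by monomer) in 25 mM MOPS pH 7.2. Gold was enlarged with Goldenhance before EM. Particles within a 15 nm cutoff were scored as end- or side-bound by a blinded microscopist.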"}, "[6]": {"molecular_target": "T1, tau VQIVYK segment fibers (Homo sapiens)", "T1 chain": "VQIVYK", "assay": "NMR"}}, "note": "“And” between values parts separate entries of the source, which are not always exact repeats. Equal values may be shown once. Square brackets hold non-standard residues; d marks the D form. Ends that are not written are not given here.", "data": [{"molecule": "D-TIKWVL", "values": [{"measurement": "K19 fibrillation inhibition, equimolar peptide", "setting": "tau K19 [1]", "result": "little inhibitory effect"}, {"measurement": "VQIVYK fibrillation inhibition, equimolar peptide", "setting": "VQIVYK", "result": "little inhibitory effect"}]}, {"molecule": "D-TIWKVL", "values": [{"measurement": "K19 fibrillation inhibition, equimolar peptide", "setting": "tau K19 [1]", "result": "little inhibitory effect"}, {"measurement": "VQIVYK fibrillation inhibition, equimolar peptide", "setting": "VQIVYK", "result": "little inhibitory effect"}]}, {"molecule": "H-[W-H-K-chAla-W-hydroxyTic]-OH [WW61]", "values": [{"measurement": "effect on HIV infectivity in the absence of SEVI", "setting": "[2]", "result": "does not affect HIV infectivity"}, {"measurement": "effect on poly-lysine mediated HIV infectivity", "setting": "[3]", "result": "no inhibitory effect on poly-lysine mediated HIV infectivity"}]}, {"molecule": "D-TLKIVW", "values": [{"measurement": "delay of K12 fibrillation, five-fold molar excess", "setting": "tau K12; five-fold molar excess, some experimental replicates", "result": "more than two weeks in some experimental replicates"}, {"measurement": "K12 fiber formation delay, sub-equimolar peptide", "setting": "tau K12; sub-equimolar concentration relative to K12", "result": "delays fiber formation even at sub-equimolar concentration"}, {"measurement": "VQIVYK fiber formation delay, sub-equimolar peptide", "setting": "VQIVYK; sub-equimolar concentration relative to VQIVYK", "result": "delays fiber formation even at sub-equimolar concentration"}, {"measurement": "K19 fibrillation by electron microscopy", "setting": "tau K19 [4]", "result": "prevents K19 fibrillation"}, {"measurement": "block of amyloid beta fibrillation", "setting": "amyloid beta(1-42)", "result": "unable to block the fibrillation of amyloid beta"}, {"measurement": "estimated affinity constant for fibers", "setting": "VQIVYK fibers; 1H NMR, 500 MHz, fibers containing 0 to 1500 μM VQIVYK monomers", "result": "low micromolar range"}, {"measurement": "standard free binding energy (ΔGbinding)", "setting": "VQIVYK fibers; from apparent Kd of 2 μM, VQIVYK fibers", "result": "~ 7.4 kcal/mol and 7.4 kcal/mol"}, {"measurement": "change in indole proton chemical shift with soluble VQIVYK", "setting": "soluble VQIVYK", "result": "Only a slight change in the chemical shifts"}, {"measurement": "fiber elongation rate", "setting": "tau fiber elongation", "result": "fiber elongation rate decreases in the presence of increasing concentrations of inhibitor peptide"}, {"measurement": "lag time in un-seeded reactions", "setting": "[5]; un-seeded reactions", "result": "large increase in lag time"}]}, {"molecule": "CGGG-(D)-TLKIVW [nanogold-D-TLKIVW]", "values": [{"measurement": "nanogold bound to fibers, significance vs nanogold alone", "setting": "K19 fibers", "result": "significantly different from nanogold alone"}, {"measurement": "number of fiber-bound nanogold particles localizing to fiber ends (xend), n = 86", "setting": "ends of K19 fibers; n = 86, 10 nM conjugate, 1.67 μM K19 fibers, pH 7.2, 1 hour", "result": 49}, {"measurement": "nanogold at fiber ends, significance vs nanogold alone", "setting": "ends of K19 fibers", "result": "significantly different from nanogold alone"}]}, {"molecule": "CGGG-(D)-LKTWIV [nanogold-D-LKTWIV]", "values": [{"measurement": "nanogold bound to fibers, significance vs nanogold alone", "setting": "K19 fibers", "result": "does not differ significantly from nanogold alone"}, {"measurement": "nanogold at fiber ends, significance vs nanogold alone", "setting": "ends of K19 fibers", "result": "does not differ significantly from nanogold alone"}]}, {"molecule": "D-LKTWIV", "values": [{"measurement": "K19 fibrillation inhibition, equimolar peptide", "setting": "tau K19 [1]", "result": "little inhibitory effect"}, {"measurement": "VQIVYK fibrillation inhibition, equimolar peptide", "setting": "VQIVYK", "result": "little inhibitory effect"}, {"measurement": "change in indole proton chemical shift with soluble VQIVYK", "setting": "soluble VQIVYK", "result": "Only a slight change in the chemical shifts"}]}, {"molecule": "L-TLKIVW", "values": [{"measurement": "effectiveness of diastereomer relative to D-TLKIVW", "setting": "[5]; diastereomer compared with D-TLKIVW, ThS fluorescence", "result": "less effective than D-TLKIVW"}]}, {"molecule": "[dT][dL][dK][dI][dV][dW]", "note": "[D-TLKIVW]", "values": [{"measurement": "Kd", "setting": "[6]", "result": "~2", "unit": "µM"}]}]}
